Results filed as inconclusive are left out.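 Rule for the calls, unless noted: active = RAM network inhibition above 8.4% in each of two replicates, 3 SD over the compound average; inconclusive = above 8.4% inhibition in only one replicate; inactive = 8.4% inhibition or less in each replicate.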
Tests used:
[1] = S. cerevisiae growth inhibition in permissive medium (OD615), pilot counter-assay for S. cerevisiae lifespan shortening project, permissive growth control (AID 705;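 active = growth inhibition above 25% in both replicates, a cutoff set 3 SD above the mean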); conditions: OD615, 24 h, at 10 µM, active compounds read high
Method in brief: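 Material: engineered DeaD yeast; compound dosing: one dose 10 µM, DMSO 0.25% final; measure: yeast growth inhibition indicated by reduced 24 h OD615; detection: OD615 turbidity read; incubation: cells pre-grown 4 h, then 24 h compound exposure, 30 °C humidified; medium: permissive synthetic complete medium with raffinose and galactose carbon sources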

[2] = S. cerevisiae growth inhibition in restrictive medium, OD615, pilot screen, restrictive growth control, yeast lifespan reduction project (AID 706;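 active = growth inhibition above a set limit, 3 SD over mean compound inhibition, in both replicates, cut at about 43% in these data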;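 note: modified DeaD lifespan yeast strain shifted to restrictive glucose medium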); conditions: OD615, 48 h, at 10 µM, active compounds read high
Method in brief: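 material = engineered S. cerevisiae DeaD strain | medium = glucose-based CSMM-D restrictive medium | times = 4 h pre-incubation, 48 h exposure at 30 °C | technique = OD615 absorbance reading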

[3] = doxorubicin toxicity protection in MRP-1 cells – H69AR cells, CellTiter-Glo, duplicate, MRP-1 activator project, pilot screen (AID 807;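 active = viability increase at or above a cutoff of the median across tested compounds plus 3 SD, cut at about 8.5% in these data, passing the limit was not always enough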;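 note: compound pretreatment 18-22 h then 72 h combined with doxorubicin; 0% = doxorubicin alone and 100% = vehicle without doxorubicin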); conditions: H69AR viability with doxorubicin, CellTiter-Glo luminescence; at 10 µM; active compounds read high
[4] = viability of HCT116 without oncogenic beta-catenin – human colon tumor cells, pilot screen (AID 823;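 active = cell viability at or below a set limit in both duplicate runs, the limit being the all-compound median minus 4 SD, cut at about 23% in these data, passing the limit was not always enough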;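 note: 0% = wells killed by 20 µM Hyamine and 100% = untreated DMSO cell wells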); conditions: HCT116 beta-catenin knockout viability, CellTiter-Glo, 60 h; at 10 µM; active compounds read low
[5] = viability of PTEN-null HCT116 cells – cell-based, HCT116 clonal line, CellTiter-Glo, pilot screen (AID 824;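 active = viability at or below 27.92% in each of two runs, the all-compound median minus 4 SD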;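 note: 0% = 20 µM Hyamine control and 100% = vehicle cell control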); conditions: HCT116 PTEN-deleted viability, 60 h, at 10 µM, active compounds read low
[6] = RAM pathway blockade in budding yeast – dse1pr::URA3 reporter, 5-FOA selection, pilot screen (AID 869;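 active = inhibition over a set limit, the all-compound mean plus 3 SD, in both replicate runs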;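 note: 0% = DMSO wells with no growth and 100% = 10 µM 1-NA-PP1 with full growth; RAM network block rescues cells from 5-FOA so hits raise OD615 growth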); conditions: S. cerevisiae dse1pr::URA3 5-FOA growth, OD615, 2 d; at 10 µM; active compounds read high; strain carries analog-sensitive mutant Cbk1 kinase
[7] = RAM signaling pathway blockade in yeast – S. cerevisiae, Pdr1DBD-CYC8 efflux-inhibited sensitized strain, primary screen (AID 1298);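 note: 0% = DMSO untreated cells without growth and 100% = 10 µM 1-NA-PP1 full growth; higher means more yeast growth rescued from 5-FOA killing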; conditions: S. cerevisiae cbk1-as DSE1-URA3 strain, 5-FOA growth OD615, 2 d; at 50 µM; active compounds read high

CC1(C)CC(NC(=O)C23CCC(C)(C(=O)C2)C3(C)C)CC(C)(C)N1 (centres undefined)
inactive: growth inhibition [1] -4.15% | growth inhibition [2] -6.33% | viability increase [3] -0.11% | viability [4] 96.2% | viability [5] 95.1% | inhibition [6] 2.67% | RAM network inhibition [7] 3.01%

CCc1cc(C(=O)Nc2ccccc2)cs1
inactive: growth inhibition [1] -8.2% | growth inhibition [2] 4.65% | viability increase [3] -0.18% | viability [4] 82.8% | viability [5] 90.9% | inhibition [6] 2.13% | RAM network inhibition [7] -2.13%

COc1cccc(NC(=O)c2ccncc2)c1
inactive: growth inhibition [1] -9.44% | growth inhibition [2] -11% | viability increase [3] -3.81% | viability [4] 94.3% | viability [5] 100% | inhibition [6] 1.18% | RAM network inhibition [7] 4.2%

O=C1CC(N2CCN(C(c3ccccc3)c3ccccc3)CC2)C(=O)N1 (centres undefined)
inactive: growth inhibition [1] -8.31% | growth inhibition [2] -9.7% | viability increase [3] -1.16% | viability [4] 102% | viability [5] 102% | inhibition [6] 1.03% | RAM network inhibition [7] 5.3%

CCn1c(C2CC(=O)N(c3ccc(C)c(C)c3)C2)nc2ccccc21 (centres undefined)
inactive: growth inhibition [1] -6.54% | growth inhibition [2] 1.06% | viability increase [3] -3.09% | viability [4] 86.7% | viability [5] 89.9% | inhibition [6] -0.35% | RAM network inhibition [7] 0.57%

CC1=C(C(=O)OC(C)C)C(c2c[nH]c3ccccc23)n2ncnc2N1 (centres undefined)
inactive: growth inhibition [1] -5.16% | growth inhibition [2] -3.17% | viability increase [3] -1.69% | viability [4] 105% | viability [5] 97.1% | inhibition [6] 2.2% | RAM network inhibition [7] -0.16%

CSc1nnc(NC(=O)C2CCCCC2)s1
inactive: growth inhibition [1] -7.81% | growth inhibition [2] -6.62% | viability increase [3] 0.06% | viability [4] 97% | viability [5] 99.3% | inhibition [6] -0.045% | RAM network inhibition [7] 0.63%

CCNC(=O)CN(Cc1ccccc1)S(=O)(=O)c1ccccc1
inactive: growth inhibition [1] -5.21% | growth inhibition [2] 13.1% | viability increase [3] 0.61% | viability [4] 89.3% | viability [5] 104% | inhibition [6] 0.615% | RAM network inhibition [7] 1.94%

O=C(CCCN1C(=O)c2ccccc2C1=O)Nc1ccccc1C(=O)N1CCOCC1
inactive: growth inhibition [1] -5.06% | growth inhibition [2] 2.61% | viability increase [3] 0.44% | viability [4] 102% | viability [5] 103% | inhibition [6] 0.11% | RAM network inhibition [7] 3.36%

Cc1cccc(NC(=O)NCCN2C(=O)C3C4C=CC(C4)C3C2=O)c1 (centres undefined)
inactive: growth inhibition [1] -11.4% | growth inhibition [2] 8.84% | viability increase [3] -1.25% | viability [4] 104% | viability [5] 96.4% | inhibition [6] 1.83% | RAM network inhibition [7] 0.37%

CCOc1ccc(CC(=O)NCc2cn3c(C)csc3n2)cc1
inactive: growth inhibition [1] -5.88% | growth inhibition [2] 12.6% | viability increase [3] -0.15% | viability [4] 97.4% | viability [5] 102% | inhibition [6] 1.14% | RAM network inhibition [7] 6.38%

O=C(Nc1ccc(N2CCCC2)c(Cl)c1)c1ccc(Br)o1
inactive: growth inhibition [1] 3.44% | growth inhibition [2] 17% | viability increase [3] -4.13% | viability [4] 78.2% | viability [5] 79.2% | inhibition [6] 0.885% | RAM network inhibition [7] 3.68%

Cc1cccn2cc(-c3ccc(S(=O)(=O)N4CCOCC4)cc3)nc12
inactive: growth inhibition [1] -12.6% | growth inhibition [2] -19.7% | viability increase [3] -1.3% | viability [4] 83.5% | viability [5] 91% | inhibition [6] 1.75% | RAM network inhibition [7] 2.29%

Cc1sc2ncnc(Sc3nnc4sc5ccccc5n34)c2c1C
inactive: growth inhibition [1] 6.21% | growth inhibition [2] -2.07% | viability increase [3] -3.97% | viability [4] 55.4% | viability [5] 65.2% | inhibition [6] 2.33% | RAM network inhibition [7] 5.95%

O=C(c1cncc(Br)c1)N1CCN(c2ccc(N3CCOCC3)nn2)CC1
inactive: growth inhibition [1] -0.43% | growth inhibition [2] 8.3% | viability increase [3] -2.32% | viability [4] 98.1% | viability [5] 98.5% | inhibition [6] 0.48% | RAM network inhibition [7] 4.09%

O=C(NC1CCS(=O)(=O)C1)c1ccccc1C(=O)c1ccccc1 (centres undefined)
inactive: growth inhibition [1] -15.2% | growth inhibition [2] -9.07% | viability increase [3] -0.35% | viability [4] 102% | viability [5] 99.1% | inhibition [6] 2.46% | RAM network inhibition [7] 9.61%

N#C/C(=C(/O)CN1C(=O)c2ccccc2C1=O)c1nc2ccccc2[nH]1
inactive: growth inhibition [1] -9.93% | growth inhibition [2] -4.08% | viability increase [3] 0.55% | viability [4] 100% | viability [5] 94.4% | inhibition [6] 4.51% | RAM network inhibition [7] 4.04%
